Data taken from the RNAGym collection of RNA variant scans (doi:10.1126/science.aae0568).
Variants at the floor of the assay were thinned out.

B1: tRNA (parent)
chain: GUUCCGUUGGCGUAAUGGUAACGCGUCUCCCUCCUAAGGAGAAGACUGCGGGUUCGAGUCCCGUACGGAACG

Variants of: B1
Assay: yeast fitness relative to wild type (ratio to wild type); higher = fitter; tRNA-Arg(CCU), competitive growth, 37 C, YPD
In short: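 Variants of the tRNA-Arg(CCU) gene, chemically synthesised with a 3% per-site mutation rate at 69 sites, were placed at the native genomic locus in Saccharomyces cerevisiae. The pooled strains were competed in YPD at 37°C for 24 hours in six parallel replicates. Gene amplicons from the start population and from each end population were read by 100-nucleotide paired-end sequencing. Darwinian fitness relative to wild type came from changes in genotype frequencies; genotypes needed ≥ 100 starting reads, and estimates < 0.5 were set to 0.5.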

Row | Variant | yeast fitness
1 | G6C A14U A70C | 0.591
2 | G6C A14C U54C | ≤ 0.5
3 | G6A C29A A37U G67C | ≤ 0.5
4 | G6A U13G C22A U26A C29G C34G G50C | ≤ 0.5
5 | G6A U8C G18C A21C C33A | ≤ 0.5
6 | G6A C24U U26G C34A C46G G56A C66U | ≤ 0.5
7 | G6C A45C G56A | 0.568
8 | G6A U16A C61G G67U | ≤ 0.5
9 | G6C A43C G50A | ≤ 0.5
10 | G6A G51A | 0.83
11 | G6A G51C | 0.595
12 | G6A U26G C30U G52A | ≤ 0.5
13 | G6A U19A G44A | ≤ 0.5
14 | G6C A15U | 0.738
15 | G6C A15G | 0.808
16 | G6A C61A G67A | 0.547
17 | G6A G51C A57G C61U A65C | ≤ 0.5
18 | G6C C11A C66G | 0.592
19 | G6A C22G C60A C62U | ≤ 0.5
20 | G6C C11G G44C | ≤ 0.5
21 | G6A C33U G50A G52C A65C | ≤ 0.5

Row | Variant | yeast fitness
22 | G6A G18A G41C | ≤ 0.5
23 | G6A C33G C34G A69U | ≤ 0.5
24 | G6A U7A | 0.749
25 | G6A G9C C11G C22A C30U C31G G67U | ≤ 0.5
26 | G6A G10C A20G C22U G38C U53C C61G | ≤ 0.5
27 | G6A U16A A36C A37G G56C | ≤ 0.5
28 | G6A G56A | 0.852
29 | G6A G56C | 0.672
30 | G6A U8C A69C | 0.678
31 | G6A U26A C33A G51C C62U | 0.591
32 | G6A G12A C34U G41A | 0.556
33 | G6A C11U G68A | ≤ 0.5
34 | G6C A20G C61A | ≤ 0.5
35 | G6A C30G G67C | ≤ 0.5
36 | G6A U13A A14G A42U G48C G67C | ≤ 0.5
37 | G6A C29G | 0.634
38 | G6A C29U | 0.748
39 | G6C C11A A45C C60U | ≤ 0.5
40 | G6A C24U U32G A40U | ≤ 0.5
41 | G6C A21G C30G A37U | 0.566
42 | G6A G44A | 0.737

Row | Variant | yeast fitness
43 | G6A C24U A40U A45U | ≤ 0.5
44 | G6A C46A | 0.97
45 | G6A C33A U35A G68C | ≤ 0.5
46 | G6A G67C | 0.963
47 | G6A G67U | 0.814
48 | G6A G23A C27U C60G G67A | ≤ 0.5
49 | G6A G38A | 0.812
50 | G6A G38C | 0.808
51 | G6A U47G | 0.594
52 | G6A G12A C22U A42C | ≤ 0.5
53 | G6C A37C | 0.693
54 | G6C A21G A57C | ≤ 0.5
55 | G6A G12C A36C | ≤ 0.5
56 | G6A G9A C24G U35A G48C | ≤ 0.5
57 | G6A C31G C34U C46U G56A | ≤ 0.5
58 | G6A C30A C31G G39C | 0.534
59 | G6A U26C G44C | ≤ 0.5
60 | G6C C11A U32A A42G C55U | 0.605
61 | G6A U47A C61U | 0.57
62 | G6C A43C G50A A70U | 0.519
63 | G6A C29G U32C A69C | ≤ 0.5

Row | Variant | yeast fitness
64 | G6A U28C C61U | 0.628
65 | G6A C33U G56C C60U | ≤ 0.5
66 | G6C A40G C66U | ≤ 0.5
67 | G6A U19C U28G U32A G38C | ≤ 0.5
68 | G6A G9C G44C | 0.605
69 | G6A C34A A40U | 0.556
70 | G6A C34U A40G G68A | ≤ 0.5
71 | G6A C31U A43U | 0.529
72 | G6A C33G C34G C60A A69U | ≤ 0.5
73 | G6A C29G U35G C61U | ≤ 0.5
74 | G6A U26A C61A | ≤ 0.5
75 | G6A G17C U19C C29A A70G | ≤ 0.5
76 | G6A G10A C30U C60G | ≤ 0.5
77 | G6A C30A G39A U47A G63C | ≤ 0.5
78 | G6A C27G C31G G50A A70U | ≤ 0.5
79 | G6A C24U U32G A40U U64G | ≤ 0.5
80 | G6C A36C A65C G67A | ≤ 0.5
81 | G6C A37U A57C A69U A70C | ≤ 0.5
82 | G6A G10C | 0.725
83 | G6A C30A A45U | 0.667
84 | G6A G12A G23C C49G U53G A57G | ≤ 0.5
